# Published values collected from several papers.
# Protocols differ between the studies behind these lines.
Structure (SMILES),target or system,test,test system,setting,endpoint,result
CON=C(N)c1ccc(-c2ccc(-c3ccc(C(N)=NOC)cc3)o2)cc1,"Cytochrome P450 2J2 (CYP2J2, Homo sapiens, UniProt P51589)","enzyme activity, substrate",,,Km,0.9 µM
Nc1ncnc2c1ncn2[C@@H]1C=C[C@@]2(CO)C[C@@H]12,MT4,"cell growth or viability, MTT",,5 days,CC50,> 100 µg/mL
C=C(CCO)Cn1cnc2c(=O)[nH]c(N)nc21,MT4,"cell growth or viability, MTT",,7 days,CC50,> 100 µM
Cc1ncsc1-c1ccc(CNC(=O)[C@@H]2C[C@@H](O)CN2C(=O)[C@@H](NC(=O)CCCCCCCCCCNC(=O)O[C@H]2C[C@@H](C)C=C3C=C[C@H](C)[C@H](CC[C@@H]4C[C@@H](O)CC(=O)O4)[C@H]32)C(C)(C)C)cc1,,metabolic stability,"mouse, liver microsomes","1 µM, 5 min, pH 7.4",compound remaining,41.2%
C[C@H](Cn1cnc2c(N)ncnc21)OCP(=O)(O)O,MT4,"cell growth or viability, MTT",,5 days,CC50,6.73 µg/mL
COc1cc(/C=C/C(=O)OCCCc2ccc(O[C@H](COC(=O)/C=C/c3ccc(O)c(OC)c3)[C@@H](OC)c3ccc(O)c(OC)c3)c(OC)c2)ccc1O,MT4,cell growth or viability,,72 h,CC50,> 10 µM
N=C(N)c1ccc(OCCCCCCCOc2ccc(C(=N)N)cc2)cc1,,haemolysis,sheep,"200 µg/mL, 20 h",haemolysis,9.2%
CC(=O)Nc1nnc(N2CCN([C@@H](C)c3ccc4c(c3)OCO4)CC2)s1,,,"dog, plasma",1 µM,fraction unbound,0.125
COc1cccc2c1C(=O)c1c(O)c3c(c(O)c1C2=O)C[C@@](O)(C(=O)CO)C[C@@H]3O[C@H]1C[C@H](N)[C@H](O)[C@H](C)O1,BJ,cell growth or viability,,,IC50,0.1 µM
N=C(N)c1ccc(OCc2ccc(COc3ccc(C(=N)N)cc3)cc2)cc1,,haemolysis,sheep,"200 µg/mL, 20 h",haemolysis,0.4%
Cc1ccnc2c1NC(=O)c1cccnc1N2C1CC1,MT4,"cell growth or viability, MTT",,5 days,CC50,0.82 µg/mL
N=C(N)c1ccccc1OCc1cccc(COc2ccccc2C(=N)N)c1,,haemolysis,sheep,"200 µg/mL, 1 h",haemolysis,0%
Cc1ccc2c(c1)nc(/C=C/c1cccc3cccnc13)n2-c1ccccc1,,metabolic stability,"rat, liver microsomes","1.5 µM, 45 min",compound remaining,17.8%
N=C(N)c1ccc(OCCSCCOc2ccc(C(=N)N)cc2)cc1,,haemolysis,sheep,"200 µg/mL, 20 h",haemolysis,0%
O=c1ccn([C@@H]2C=C[C@@]3(CO)C[C@@H]23)c(=O)[nH]1,MT4,"cell growth or viability, MTT",,5 days,CC50,> 100 µg/mL
